Assay results: ChEMBL document CHEMBL3352372, “Design, synthesis and 3D-QSAR studies of new diphenylamine containing 1,2,4-triazoles as potential antitubercular agents” (Eur J Med Chem, 2014)
Converted amounts (≈) assume the structure as drawn.

Columns and labels:
Staphylococcus aureus = assay: Antibacterial activity Staphylococcus aureus ATCC-25923 assessed as growth inhibition after 24 hrs by twofold serial dilution technique; format: functional; settings: ATCC-25923, 24 h
Procedure, shortened: (§1)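 Tube twofold serial dilution of compounds dissolved in DMSO, under aseptic conditions. Solvent, growth (negative) and drug (ampicillin) controls were run alongside. Tubes were incubated 24 h at 37 °C. MIC was taken as the lowest concentration giving apparent complete inhibition of growth. Strains were first screened by cup plate method.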

Pseudomonas aeruginosa = assay: Antibacterial activity Pseudomonas aeruginosa ATCC-27853 assessed as growth inhibition after 24 hrs by twofold serial dilution technique; format: functional; settings: ATCC-27853, 24 h; procedure, shortened: as §1
Bacillus spizizenii = assay: Antibacterial activity Bacillus Bacillus subtilis ATCC 6633 assessed as growth inhibition after 24 hrs by twofold serial dilution technique; format: functional; settings: ATCC 6633, 24 h; procedure, shortened: as §1
Escherichia coli = assay: Antibacterial activity Escherichia coli ATCC-25922 assessed as growth inhibition after 24 hrs by twofold serial dilution technique; format: functional; settings: ATCC-25922, 24 h; procedure, shortened: as §1
[1] = Cytotoxicity against african green monkey Vero cells after 72 hrs by MTT assay; format: cell-based; settings: chlorocebus sabaeus
Procedure, shortened: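 After media removal and a PBS wash, dilutions were added with DMSO control, then incubated 72 h at 37 °C, 5% CO2. Cells were washed, given MTT for 3 h in the dark, and solubilized in DMSO 1–2 h. CC50 was extrapolated from plotted % inhibition (100 − % viability) against concentration.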

[2] = Cytotoxicity against human HepG2 cells after 72 hrs by MTT assay; format: cell-based
[3] = tested on: Mycobacterium tuberculosis; assay: Antitubercular activity Mycobacterium tuberculosis H37Rv assessed as growth inhibition after 30 days by agar microdilution method; format: functional
Procedure, shortened: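 M. tuberculosis H37Rv (ATCC 27294) grown on L-J medium, harvested in 0.85% saline with 0.05% Tween-80. Compounds, from a DMSO stock, were added as twofold dilutions to Middlebrook 7H10 agar with OADC in tubes. After 30 days of incubation, tubes were compared with untreated H37Rv control tubes. The lowest concentration giving complete inhibition of colonies was reported.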

[4] = tested on: Mycobacterium tuberculosis; assay: Antitubercular activity Mycobacterium tuberculosis H37Rv assessed as growth inhibition after 5 days by MABA method; format: functional; settings: for MIC: Mycobacterium tuberculosis, H37Rv, 120 h
Procedure, shortened: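 Log-phase H37Rv was diluted to a final OD550 of 0.05 in Middlebrook 7H9 broth, and compounds in DMSO were added in 96-well plates. After a further 24 h at 37 °C/5% CO2, fluorescence was read (ex 544 nm, em 590 nm). Inhibition was scored against the untreated control, with >90% inhibition counted as active in the initial screen.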

| SMILES | MIC (Staphylococcus aureus) [µM] | MIC (Pseudomonas aeruginosa) [µM] | MIC (Bacillus spizizenii) [µM] | MIC (Escherichia coli) [µM] | CC50 at 72 h [1] [µM] | CC50 at 72 h [2] [µM] | MIC [3] [µM] | -logMIC [4] | MIC [4] [µM] |
| --- | --- | --- | --- | --- | --- | --- | --- | --- | --- |
| S=c1n(CN2CCOCC2)nc(Cc2ccccc2Nc2c(Cl)cccc2Cl)n1/N=C/c1ccccc1 | 6.25 (≈ 3.46 µg/mL) | 12.5 (≈ 6.92 µg/mL) | 6.25 (≈ 3.46 µg/mL) | 12.5 (≈ 6.92 µg/mL) | > 300 | > 300 | 0.2 (≈ 0.111 µg/mL) | 6.699 | 0.2 (≈ 0.111 µg/mL) |
| COc1ccc(/C=N/n2c(Cc3ccccc3Nc3c(Cl)cccc3Cl)nn(CN3CCOCC3)c2=S)cc1 | 6.25 (≈ 3.65 µg/mL) | 12.5 (≈ 7.29 µg/mL) | 12.5 (≈ 7.29 µg/mL) | 6.25 (≈ 3.65 µg/mL) | > 300 | > 300 | 6.25 (≈ 3.65 µg/mL) | 5.204 | 6.25 (≈ 3.65 µg/mL) |
| COc1ccc(/C=N/n2c(Cc3ccccc3Nc3c(Cl)cccc3Cl)nn(CN3CCOCC3)c2=S)cc1OC | 12.5 (≈ 7.67 µg/mL) | 12.5 (≈ 7.67 µg/mL) | 12.5 (≈ 7.67 µg/mL) | 6.25 (≈ 3.83 µg/mL) | > 300 | 282 | 6.25 (≈ 3.83 µg/mL) | 5.204 | 6.25 (≈ 3.83 µg/mL) |
| S=c1n(CN2CCOCC2)nc(Cc2ccccc2Nc2c(Cl)cccc2Cl)n1/N=C/c1ccco1 | 12.5 (≈ 6.79 µg/mL) | 25 (≈ 13.6 µg/mL) | 12.5 (≈ 6.79 µg/mL) | 12.5 (≈ 6.79 µg/mL) | > 300 | > 300 | 3.12 (≈ 1.7 µg/mL) | 5.505 | 3.12 (≈ 1.7 µg/mL) |
| S=c1n(CN2CCOCC2)nc(Cc2ccccc2Nc2c(Cl)cccc2Cl)n1/N=C/c1cccs1 | 6.25 (≈ 3.5 µg/mL) | 12.5 (≈ 6.99 µg/mL) | 12.5 (≈ 6.99 µg/mL) | 6.25 (≈ 3.5 µg/mL) | > 300 | 250 | 3.12 (≈ 1.75 µg/mL) | 5.796 | 1.6 (≈ 0.895 µg/mL) |
| S=c1n(CN2CCOCC2)nc(Cc2ccccc2Nc2c(Cl)cccc2Cl)n1/N=C/c1ccncc1 | 12.5 (≈ 6.93 µg/mL) | 25 (≈ 13.9 µg/mL) | 12.5 (≈ 6.93 µg/mL) | 25 (≈ 13.9 µg/mL) |  |  | 12.5 (≈ 6.93 µg/mL) | 4.903 | 12.5 (≈ 6.93 µg/mL) |
| S=c1n(CN2CCCCC2)nc(Cc2ccccc2Nc2c(Cl)cccc2Cl)n1/N=C/c1ccccc1 | 12.5 (≈ 6.89 µg/mL) | 25 (≈ 13.8 µg/mL) | 25 (≈ 13.8 µg/mL) | 12.5 (≈ 6.89 µg/mL) | > 300 | > 300 | 6.25 (≈ 3.45 µg/mL) | 5.204 | 6.25 (≈ 3.45 µg/mL) |
| COc1ccc(/C=N/n2c(Cc3ccccc3Nc3c(Cl)cccc3Cl)nn(CN3CCCCC3)c2=S)cc1 | 12.5 (≈ 7.27 µg/mL) | 12.5 (≈ 7.27 µg/mL) | 12.5 (≈ 7.27 µg/mL) | 6.25 (≈ 3.63 µg/mL) |  |  | 12.5 (≈ 7.27 µg/mL) | 4.903 | 12.5 (≈ 7.27 µg/mL) |
| COc1ccc(/C=N/n2c(Cc3ccccc3Nc3c(Cl)cccc3Cl)nn(CN3CCCCC3)c2=S)cc1OC | 12.5 (≈ 7.64 µg/mL) | 25 (≈ 15.3 µg/mL) | 25 (≈ 15.3 µg/mL) | 25 (≈ 15.3 µg/mL) |  |  | 6.25 (≈ 3.82 µg/mL) | 4.903 | 12.5 (≈ 7.64 µg/mL) |
| S=c1n(CN2CCCCC2)nc(Cc2ccccc2Nc2c(Cl)cccc2Cl)n1/N=C/c1ccco1 | 25 (≈ 13.5 µg/mL) | 25 (≈ 13.5 µg/mL) | 25 (≈ 13.5 µg/mL) | 12.5 (≈ 6.77 µg/mL) | > 300 | 262 | 6.25 (≈ 3.38 µg/mL) | 5.204 | 6.25 (≈ 3.38 µg/mL) |
| S=c1n(CN2CCCCC2)nc(Cc2ccccc2Nc2c(Cl)cccc2Cl)n1/N=C/c1cccs1 | 12.5 (≈ 6.97 µg/mL) | 12.5 (≈ 6.97 µg/mL) | 12.5 (≈ 6.97 µg/mL) | 12.5 (≈ 6.97 µg/mL) |  |  | 12.5 (≈ 6.97 µg/mL) | 4.903 | 12.5 (≈ 6.97 µg/mL) |
| S=c1n(CN2CCCCC2)nc(Cc2ccccc2Nc2c(Cl)cccc2Cl)n1/N=C/c1ccncc1 | 12.5 (≈ 6.91 µg/mL) | 25 (≈ 13.8 µg/mL) | 25 (≈ 13.8 µg/mL) | 25 (≈ 13.8 µg/mL) |  |  | 12.5 (≈ 6.91 µg/mL) | 4.903 | 12.5 (≈ 6.91 µg/mL) |
| O=C1CSC(c2ccccc2)N1n1c(Cc2ccccc2Nc2c(Cl)cccc2Cl)n[nH]c1=S (centres undefined) | 12.5 (≈ 6.61 µg/mL) | 12.5 (≈ 6.61 µg/mL) | 12.5 (≈ 6.61 µg/mL) | 12.5 (≈ 6.61 µg/mL) |  |  |  | 4.301 | 50 (≈ 26.4 µg/mL) |
| COc1ccc(C2SCC(=O)N2n2c(Cc3ccccc3Nc3c(Cl)cccc3Cl)n[nH]c2=S)cc1 (centres undefined) | 12.5 (≈ 6.98 µg/mL) | 100 (≈ 55.9 µg/mL) | 100 (≈ 55.9 µg/mL) | 100 (≈ 55.9 µg/mL) |  |  |  | 4.301 | 50 (≈ 27.9 µg/mL) |
| COc1ccc(C2SCC(=O)N2n2c(Cc3ccccc3Nc3c(Cl)cccc3Cl)n[nH]c2=S)cc1OC (centres undefined) | 100 (≈ 58.9 µg/mL) | 100 (≈ 58.9 µg/mL) | 100 (≈ 58.9 µg/mL) | 100 (≈ 58.9 µg/mL) |  |  |  | 4.301 | 50 (≈ 29.4 µg/mL) |
| O=C1CSC(c2ccco2)N1n1c(Cc2ccccc2Nc2c(Cl)cccc2Cl)n[nH]c1=S (centres undefined) | 12.5 (≈ 6.48 µg/mL) | 12.5 (≈ 6.48 µg/mL) | 12.5 (≈ 6.48 µg/mL) | 12.5 (≈ 6.48 µg/mL) |  |  |  | 4.602 | 25 (≈ 13 µg/mL) |
| O=C1CSC(c2cccs2)N1n1c(Cc2ccccc2Nc2c(Cl)cccc2Cl)n[nH]c1=S (centres undefined) | 12.5 (≈ 6.68 µg/mL) | 12.5 (≈ 6.68 µg/mL) | 12.5 (≈ 6.68 µg/mL) | 12.5 (≈ 6.68 µg/mL) |  |  |  | 4.602 | 25 (≈ 13.4 µg/mL) |
| O=C1CSC(c2ccncc2)N1n1c(Cc2ccccc2Nc2c(Cl)cccc2Cl)n[nH]c1=S (centres undefined) | 25 (≈ 13.2 µg/mL) | 50 (≈ 26.5 µg/mL) | 12.5 (≈ 6.62 µg/mL) | 50 (≈ 26.5 µg/mL) |  |  | 6.25 (≈ 3.31 µg/mL) | 4.903 | 12.5 (≈ 6.62 µg/mL) |
| O=c1c2ccccc2nc2n(/N=C/c3ccccc3)c(Cc3ccccc3Nc3c(Cl)cccc3Cl)nn12 | 12.5 (≈ 6.74 µg/mL) | 12.5 (≈ 6.74 µg/mL) | 12.5 (≈ 6.74 µg/mL) | 12.5 (≈ 6.74 µg/mL) |  |  | 12.5 (≈ 6.74 µg/mL) | 4.903 | 12.5 (≈ 6.74 µg/mL) |
| COc1ccc(/C=N/n2c(Cc3ccccc3Nc3c(Cl)cccc3Cl)nn3c(=O)c4ccccc4nc23)cc1 | 100 (≈ 56.9 µg/mL) | 100 (≈ 56.9 µg/mL) | 25 (≈ 14.2 µg/mL) | 100 (≈ 56.9 µg/mL) |  |  |  | 4.602 | 25 (≈ 14.2 µg/mL) |
| COc1ccc(/C=N/n2c(Cc3ccccc3Nc3c(Cl)cccc3Cl)nn3c(=O)c4ccccc4nc23)cc1OC | 12.5 (≈ 7.49 µg/mL) | 50 (≈ 30 µg/mL) | 25 (≈ 15 µg/mL) | 25 (≈ 15 µg/mL) |  |  |  | 4.602 | 25 (≈ 15 µg/mL) |
| O=c1c2ccccc2nc2n(/N=C/c3ccco3)c(Cc3ccccc3Nc3c(Cl)cccc3Cl)nn12 | 12.5 (≈ 6.62 µg/mL) | 12.5 (≈ 6.62 µg/mL) | 12.5 (≈ 6.62 µg/mL) | 12.5 (≈ 6.62 µg/mL) |  |  |  | 4.602 | 25 (≈ 13.2 µg/mL) |
| O=c1c2ccccc2nc2n(/N=C/c3cccs3)c(Cc3ccccc3Nc3c(Cl)cccc3Cl)nn12 | 12.5 (≈ 6.82 µg/mL) | 12.5 (≈ 6.82 µg/mL) | 12.5 (≈ 6.82 µg/mL) | 12.5 (≈ 6.82 µg/mL) |  |  | 12.5 (≈ 6.82 µg/mL) | 4.903 | 12.5 (≈ 6.82 µg/mL) |
| O=c1c2ccccc2nc2n(/N=C/c3ccncc3)c(Cc3ccccc3Nc3c(Cl)cccc3Cl)nn12 | 100 (≈ 54 µg/mL) | 100 (≈ 54 µg/mL) | 100 (≈ 54 µg/mL) | 25 (≈ 13.5 µg/mL) |  |  |  | 4.602 | 25 (≈ 13.5 µg/mL) |
| CC1(C)S[C@@H]2[C@H](NC(=O)[C@H](N)c3ccccc3)C(=O)N2[C@H]1C(=O)O [AMPICILLIN] | 6.25 (≈ 2.18 µg/mL) | < 6.25 | 6.25 (≈ 2.18 µg/mL) | < 6.25 |  |  |  |  |  |
| NNC(=O)c1ccncc1 [ISONIAZID] |  |  |  |  |  |  | < 0.2 |  | < 0.2 |
